Results on 24 compounds are retold here after ChEMBL document CHEMBL1125386, “Small atrial natriuretic peptide analogues: design, synthesis, and structural requirements for guanylate cyclase activation” (J Med Chem, 1992).

Where a SMILES comes first, the peptide text is derived from it. Bridges are numbered along the chain shown (N, C = ends). Where only a bound is given, the exact number is not on record here.

Test system in one assay: not listed separately
Put plainly: Binding affinity towards low-affinity site of Atrial natriuretic peptide receptor 1 of rabbit adrenal membrane. Type of assay: tissue-based.
Settings: not given
`CC[C@H](C)[C@@H]1NC(=O)[C@@H](CCCN=C(N)N)NC(=O)CNC(=O)CNC(=O)[C@@H](Cc2ccccc2)NC(=O)[C@H](NC(=O)[C@H](N)CCCN=C(N)N)CSSC[C@H](C(=O)O)NC(=O)[C@@H](CCCN=C(N)N)NC(=O)[C@H](Cc2ccccc2)NC(=O)[C@@H]([C@@H](C)CC)NC(=O)[C@H](CCCN=C(N)N)NC(=O)[C@@H](CC(=O)O)NC1=O` had a KL of 660 nM.

In turn, `CC[C@H](C)[C@@H]1NC(=O)[C@@H](CCCN=C(N)N)NC(=O)CNC(=O)CNC(=O)[C@@H](Cc2ccc(OC)c(OC)c2)NC(=O)C(C)NC(=O)[C@H](NC(=O)[C@H](CO)NC(=O)[C@@H](N)CO)CSSC[C@H](C(=O)N[C@H](Cc2ccccc2)C(=O)N[C@H](CCCN=C(N)N)C(=O)O)NC(=O)[C@@H]([C@@H](C)CC)NC(=O)[C@H](CCCN=C(N)N)NC(=O)[C@@H](CC(=O)O)NC1=O` (stereo in doubt) displayed a KL of 13000 nM.

Compound `CC[C@H](C)[C@@H]1NC(=O)[C@@H](CCCN=C(N)N)NC(=O)CNC(=O)CNC(=O)[C@@H](Cc2ccccc2)NC(=O)[C@@H](C)NC(=O)[C@H](NC(=O)[C@H](CO)NC(=O)[C@@H](N)CO)CSSC[C@H](C(=O)N[C@H](Cc2ccccc2)C(=O)N[C@H](CCCN=C(N)N)C(=O)O)NC(=O)[C@@H]([C@@H](C)CC)NC(=O)[C@H](CCCN=C(N)N)NC(=O)[C@@H](CC(N)=O)NC1=O` had a KL of 540 nM.

`CC[C@H](C)[C@@H]1NC(=O)[C@@H](CCCN=C(N)N)NC(=O)CNC(=O)CNC(=O)[C@@H](Cc2ccccc2)NC(=O)CNC(=O)[C@H](NC(=O)[C@H](CO)NC(=O)[C@@H](N)CO)CSSC[C@H](C(=O)N[C@H](Cc2ccccc2)C(=O)N[C@@H](CCCN=C(N)N)C(=O)O)NC(=O)[C@@H]([C@@H](C)CC)NC(=O)[C@H](CCCN=C(N)N)NC(=O)[C@@H](CC(=O)O)NC1=O`: the KL was 620 nM.

Turning to `CC[C@H](C)[C@@H]1NC(=O)[C@H](CCCN=C(N)N)NC(=O)[C@@H](CC(=O)O)NC(=O)[C@H]([C@@H](C)CC)NC(=O)[C@@H](CCCN=C(N)N)NC(=O)CNC(=O)CNC(=O)[C@@H](Cc2ccccc2)NC(=O)CNC(=O)[C@@H](NC(=O)[C@H](CO)NC(=O)[C@@H](N)CO)CSSC[C@@H](C(=O)N[C@H](Cc2ccccc2)C(=O)N[C@@H](CCCCN)C(=O)O)NC1=O`, the KL was determined as 5900 nM.

For a further assay, the species on record is Oryctolagus cuniculus. Put plainly: In vitro vasorelaxant potency at dose 10 e -8 to 10 e-4 M using rabbit aortic rings precontracted with histamine. Type of assay: functional. To be noted: Aorta. The method, boiled down: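 Rabbit aortic rings (4–5 mm) in Krebs-Henseleit buffer, gassed 95:5 O2/CO2, pH 7.4, isometric tension, baseline 2 g held 2 h. Rings contracted with 3 μM histamine, then six cumulative half-log peptide increments over 90 min, range 10⁻⁸ to 10⁻⁴ M. Triplicate determinations.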
What is called EC50 is the midpoint of the concentration-response curve. `CC[C@H](C)[C@@H]1NC(=O)[C@H](CCCN=C(N)N)NC(=O)CNC(=O)CNC(=O)[C@H](Cc2ccccc2)NC(=O)CCNC(=O)[C@@H](NC(=O)[C@H](CO)NC(=O)[C@@H](N)CO)CSSC[C@@H](C(=O)N[C@@H](Cc2ccccc2)C(=O)N[C@@H](CCCN=C(N)N)C(=O)O)NC(=O)[C@H]([C@@H](C)CC)NC(=O)[C@H](CCCN=C(N)N)NC(=O)[C@H](CC(=O)O)NC1=O` returned an EC50 of 1.8 µM.

For `CC[C@H](C)[C@@H]1NC(=O)[C@H](CCCN=C(N)N)NC(=O)[C@H](CC(=O)O)NC(=O)[C@H]([C@@H](C)CC)NC(=O)[C@H](CCCN=C(N)N)NC(=O)CNC(=O)CNC(=O)[C@H](Cc2ccccc2)NC(=O)[C@@H](N)CSSC[C@@H](C(=O)O)NC1=O` (H-CFGGRIDRIC-OH; disulfide 1-10), the EC50 stood at 3.8 µM.

`CC[C@H](C)[C@@H]1NC(=O)[C@H](CCCN=C(N)N)NC(=O)CNC(=O)CNC(=O)[C@H](Cc2ccccc2)NC(=O)[C@@H](NC(=O)[C@H](CO)NC(=O)[C@@H](N)CO)CSSC[C@@H](C(=O)N[C@@H](CC(N)=O)C(=O)N[C@@H](CO)C(=O)O)NC(=O)[C@H]([C@@H](C)CC)NC(=O)[C@H](CCCN=C(N)N)NC(=O)[C@H](CC(=O)O)NC1=O` (H-SSCFGGRIDRICNS-OH; disulfide 3-12) registered an EC50 of over 10 µM.

`CC[C@H](C)[C@@H]1NC(=O)[C@H](CCCN=C(N)N)NC(=O)CNC(=O)CNC(=O)[C@H](Cc2ccccc2)NC(=O)[C@@H](CC2CCCCC2)NC(=O)[C@@H](NC(=O)[C@H](CO)NC(=O)[C@@H](N)CO)CSSC[C@@H](C(=O)N[C@@H](Cc2ccccc2)C(=O)N[C@@H](CCCN=C(N)N)C(=O)O)NC(=O)[C@H]([C@@H](C)CC)NC(=O)[C@H](CCCN=C(N)N)NC(=O)[C@H](CC(=O)O)NC1=O` displayed an EC50 of 0.43 µM.

Compound `CC[C@H](C)[C@@H]1NC(=O)[C@H](CCCN=C(N)N)NC(=O)CNC(=O)CNC(=O)[C@H](Cc2ccccc2)NC(=O)[C@@H](N)CSSC[C@@H](C(=O)N[C@@H](Cc2ccccc2)C(=O)N[C@@H](CCCN=C(N)N)C(=O)O)NC(=O)[C@H]([C@@H](C)CC)NC(=O)[C@H](CCCN=C(N)N)NC(=O)[C@H](CC(=O)O)NC1=O` (H-CFGGRIDRICFR-OH; disulfide 1-10) registered an EC50 of 4.9 µM.

`CC[C@H](C)[C@@H]1NC(=O)[C@H](CCCN=C(N)N)NC(=O)[C@H](CC(=O)O)NC(=O)[C@H]([C@@H](C)CC)NC(=O)[C@H](CCCN=C(N)N)NC(=O)CNC(=O)CNC(=O)[C@H](Cc2ccccc2)NC(=O)[C@@H](NC(=O)[C@H](CO)NC(=O)[C@@H](N)CO)CSSC[C@@H](C(=O)O)NC1=O` (H-SSCFGGRIDRIC-OH; disulfide 3-12) had an EC50 of 5.2 µM.

Another assay deals with Atrial natriuretic peptide receptor 1 (Oryctolagus cuniculus). In words: Binding affinity for low-affinity site Atrial natriuretic peptide receptor 1 of rabbit adrenal membrane. The settings on record: Adrenal gland.
As to `CC[C@H](C)[C@@H]1NC(=O)[C@@H](CCCN=C(N)N)NC(=O)CNC(=O)CNC(=O)[C@@H](C2CCCCC2)NC(=O)[C@H](NC(=O)[C@@H](CO)NC(=O)[C@H](N)CO)CSSC[C@H](C(=O)O)NC(=O)[C@@H](CCCN=C(N)N)NC(=O)[C@H](Cc2ccccc2)NC(=O)[C@@H]([C@@H](C)CC)NC(=O)[C@H](CCCN=C(N)N)NC(=O)[C@@H](CC(=O)O)NC1=O`, the KL came to 160 nM.

Compound `CC[C@H](C)[C@@H]1NC(=O)[C@@H](CCCN=C(N)N)NC(=O)CNC(=O)CNC(=O)[C@@H](C2CCCCC2)NC(=O)[C@H](NC(=O)[C@H](N)CCCN=C(N)N)CSSC[C@H](C(N)=O)NC(=O)[C@@H](C)NC(=O)CNC(=O)[C@@H]([C@@H](C)CC)NC(=O)[C@H](CCCN=C(N)N)NC(=O)[C@@H](CC(=O)O)NC1=O` gave a KL of 1200 nM.

The compound `CC[C@H](C)[C@@H]1NC(=O)[C@@H](CCCN=C(N)N)NC(=O)CNC(=O)CNC(=O)[C@@H](C2CCCCC2)NC(=O)CCSSC[C@H](C(N)=O)NC(=O)[C@@H](CCCN=C(N)N)NC(=O)[C@@H](Cc2ccccc2)NC(=O)[C@@H]([C@@H](C)CC)NC(=O)[C@H](CCCN=C(N)N)NC(=O)[C@@H](CC(=O)O)NC1=O` came in with a KL of 6500 nM.

For the compound `CC[C@H](C)[C@@H]1NC(=O)[C@@H](CCCN=C(N)N)NC(=O)CNC(=O)CNC(=O)[C@@H](C2CCCCC2)NC(=O)[C@H](NC(=O)[C@H](N)CCCN=C(N)N)CSSC[C@H](C(N)=O)NC(=O)[C@@H](CCCN=C(N)N)NC(=O)[C@H](Cc2ccccc2)NC(=O)[C@@H]([C@@H](C)CC)NC(=O)[C@H](CCCN=C(N)N)NC(=O)CNC1=O`, the KL came out at 260 nM.

`CC[C@H](C)[C@@H]1NC(=O)[C@@H](CCCN=C(N)N)NC(=O)CNC(=O)CNC(=O)[C@@H](C2CCCCC2)NC(=O)[C@H](NC(=O)[C@H](N)CCCN=C(N)N)CSSC[C@H](C(N)=O)NC(=O)[C@@H](CCCN=C(N)N)NC(=O)[C@H]2Cc3ccccc3CN2C(=O)[C@@H]([C@@H](C)CC)NC(=O)[C@H](CCCN=C(N)N)NC(=O)[C@@H](CC(=O)O)NC1=O` showed a KL of 96 nM.

On to `CC[C@H](C)[C@@H]1NC(=O)[C@H]2CCCCNC(=O)C[C@@H](NC1=O)C(=O)N[C@@H](CCCN=C(N)N)C(=O)N[C@H]([C@@H](C)CC)C(=O)N[C@@H](Cc1ccccc1)C(=O)N[C@H](CCCN=C(N)N)C(=O)N[C@@H](C(N)=O)CSSC[C@@H](NC(=O)[C@H](N)CCCN=C(N)N)C(=O)N[C@H](C1CCCCC1)C(=O)NCC(=O)NCC(=O)N2`, for which the KL was 58 nM.

Take `CC[C@H](C)[C@@H]1NC(=O)[C@@H](CCCN=C(N)N)NC(=O)CNC(=O)CNC(=O)[C@@H](C2CCCCC2)NC(=O)[C@H](NC(=O)[C@H](N)CCCN=C(N)N)CSSC[C@H](C(N)=O)NC(=O)[C@@H](CCCN=C(N)N)NC(=O)[C@H](Cc2ccccc2)NC(=O)[C@@H](C)NC(=O)[C@H](CCCN=C(N)N)NC(=O)[C@@H](CC(=O)O)NC1=O`: the KL was found to be 230 nM.

With `CC[C@H](C)[C@@H]1NC(=O)[C@@H](CCCN=C(N)N)NC(=O)CNC(=O)CNC(=O)[C@@H](C2CCCCC2)NC(=O)CCSSC[C@@H](C(N)=O)NC(=O)[C@@H](CCCN=C(N)N)NC(=O)[C@H](Cc2ccccc2)NC(=O)[C@@H]([C@@H](C)CC)NC(=O)[C@H](CCCN=C(N)N)NC(=O)[C@@H](CC(=O)O)NC1=O`, the KL came out at 1900 nM.

Compound `CC[C@H](C)[C@@H]1NC(=O)[C@@H](CCCN=C(N)N)NC(=O)CNC(=O)CNC(=O)[C@@H](C2CCCCC2)NC(=O)CCSSC[C@H](C(N)=O)NC(=O)[C@H](CCCN=C(N)N)NC(=O)[C@H](Cc2ccccc2)NC(=O)[C@@H]([C@@H](C)CC)NC(=O)[C@H](CCCN=C(N)N)NC(=O)[C@@H](CC(=O)O)NC1=O` registered a KL of 380 nM.

Consider `CC[C@H](C)[C@@H]1NC(=O)[C@@H](CCCN=C(N)N)NC(=O)CNC(=O)CNC(=O)[C@@H](Cc2ccccc2)NC(=O)[C@H](NC(=O)[C@H](N)CCCN=C(N)N)CSSC[C@H](C(=O)O)NC(=O)[C@@H](CCCN=C(N)N)NC(=O)[C@H](Cc2ccccc2)NC(=O)[C@@H]([C@@H](C)CC)NC(=O)[C@H](CCCN=C(N)N)NC(=O)[C@@H](CC(C)C)NC1=O`, for which the KL amounted to 680 nM.

Compound `CC[C@H](C)[C@H]1NC(=O)[C@H](CCCN=C(N)N)NC(=O)[C@@H](CC(=O)O)NC(=O)[C@H](Cc2ccccc2)NC(=O)[C@@H](CCCN=C(N)N)NC(=O)CNC(=O)CNC(=O)[C@@H](C2CCCCC2)NC(=O)[C@H](NC(=O)[C@H](N)CCCN=C(N)N)CSSC[C@H](C(N)=O)NC(=O)[C@@H](CCCN=C(N)N)NC(=O)[C@H](Cc2ccccc2)NC1=O` had a KL of 680 nM.

For `CC[C@H](C)[C@@H]1NC(=O)[C@@H](CCCN=C(N)N)NC(=O)CNC(=O)CNC(=O)[C@@H](C2CCCCC2)NC(=O)[C@H](N)CSSC[C@H](C(N)=O)NC(=O)[C@@H](CCCN=C(N)N)NC(=O)[C@H](Cc2ccccc2)NC(=O)[C@@H](C)NC(=O)[C@H](CCCN=C(N)N)NC(=O)[C@@H](CC(=O)O)NC1=O`, the KL is 800 nM.

`CC(C)C[C@@H]1NC(=O)[C@@H](CCCN=C(N)N)NC(=O)CNC(=O)CNC(=O)[C@@H](Cc2ccccc2)NC(=O)[C@@H](C)NC(=O)[C@H](NC(=O)[C@H](CO)NC(=O)[C@@H](N)CO)CSSC[C@H](C(=O)N[C@H](Cc2ccccc2)C(=O)N[C@H](CCCN=C(N)N)C(=O)O)NC(=O)[C@@H](CC(C)C)NC(=O)[C@H](CCCN=C(N)N)NC(=O)[C@@H](CC(=O)O)NC1=O` registered a KL of 680 nM.
